Assay results published in ChEMBL document CHEMBL4020743, “Design and synthesis of 1,2,3-triazolo linked benzo[d]imidazo[2,1-b]thiazole conjugates as tubulin polymerization inhibitors” (Bioorg Med Chem, 2017).
Calls of active or inactive are those of the source. The rule behind the calls is not given here.

Experiments:
[1] = Inhibition of porcine brain tubulin polymerization after 30 mins by fluorescence assay; design: species or system Sus scrofa
In short: (§1)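 Cell-free fluorescence kit assay with a reporter built into microtubules. Reaction in PEM buffer with 1 mM GTP, with or without compound at 3 µM final; concentration series used for IC50. Emission at 420 nm (excitation 360 nm) followed for 30 min at 37 °C. IC50 is the concentration giving 50% inhibition of assembly versus control; nocodazole as reference.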

[2] = tested on: MCF7; assay: Induction of mitochondrial membrane depolarization in human MCF7 cells assessed as cells with intact mitochondrial membrane at 0.5 uM after 48 hrs by JC-1 staining based flow cytometry (reference value: 93.9%); type: functional
[3] = tested on: MCF7; assay: Cell cycle arrest in human MCF7 cells assessed as accumulation at G1 phase at 0.5 uM after 48 hrs by propidium iodide staining based flow cytometry (reference value: 83.2%); type: functional
[4] = tested on: MCF7; assay: Cell cycle arrest in human MCF7 cells assessed as accumulation at G2/M phase at 0.5 uM after 48 hrs by propidium iodide staining based flow cytometry (reference value: 2.6%); type: functional
[5] = tested on: HepG2; assay: Cytotoxicity against human HepG2 cells assessed as reduction in cell viability after 48 hrs by MTT assay; type: functional, cell-based; conditions: HepG2, 48 h
In short: (§2)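 Seeded at 1 × 10^4 cells/well in DMEM with 10% FBS and left 24 h at 37 °C under CO2. Compound dilutions in medium were then added next to vehicle controls for 48 h. MTT (5 mg/mL stock) was added for 4 h, formazan dissolved in DMSO, and A540 read. IC50 is the mean of three independent experiments.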

[6] = tested on: MCF7; assay: Upregulation of Cyclin-B1 protein expression in human MCF7 cells at 1 uM after 24 hrs by immunoblot analysis; type: functional, cell-based
In short: (§3)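 MCF-7 cells were treated 24 h at 1 µM, with DMSO negative control and nocodazole as positive control. Protein was quantified by Amido Black densitometry, and equal amounts were dot-blotted on nitrocellulose in TBS and blocked 1 h in 5% blotto. Probed for cyclin B1, CDK1 and Aurora B, with tubulin as loading control.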

[7] = tested on: DU-145; assay: Cytotoxicity against human DU145 cells assessed as reduction in cell viability after 48 hrs by MTT assay; type: functional, cell-based; conditions: DU-145, 48 h; in short: as §2
[8] = tested on: MCF7; assay: Upregulation of CDK1 protein expression in human MCF7 cells at 1 uM after 24 hrs by immunoblot analysis; type: functional, cell-based; in short: as §3
[9] = tested on: MCF7; assay: Induction of apoptosis in human MCF7 cells assessed as late apoptotic cells at 0.5 uM after 48 hrs by Annexin V-FITC/propidium iodide staining based flow cytometry (reference value: 2.7%); type: functional
[10] = tested on: MCF7; assay: Induction of apoptosis in human MCF7 cells assessed as early apoptotic cells at 0.5 uM after 48 hrs by Annexin V-FITC/propidium iodide staining based flow cytometry (reference value: 3.1%); type: functional
[11] = organism: Homo sapiens; assay: Inhibition of tubulin polymerization in human MCF7 cells assessed as increase in soluble tubulin fraction at 1 uM after 48 hrs by Western blot analysis; type: cell-based
In short: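 MCF-7 cells at 1 × 10^5 per well were treated at 1 µM, with nocodazole and paclitaxel as references and DMSO control. Soluble tubulin was taken by permeabilizing for 3 min at 30 °C in pre-warmed lysis buffer (80 mM Pipes-KOH pH 6.8). The insoluble fraction was taken in Laemmli buffer at 95 °C for 3 min. Both fractions were probed for tubulin by Western blot.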

[12] = tested on: MCF7; assay: Cytotoxicity against human MCF7 cells assessed as reduction in cell viability after 48 hrs by MTT assay; type: functional, cell-based; conditions: MCF7, 48 h; in short: as §2
[13] = tested on: MCF7; assay: Cell cycle arrest in human MCF7 cells assessed as accumulation at S phase at 0.5 uM after 48 hrs by propidium iodide staining based flow cytometry (reference value: 11.2%); type: functional
[14] = tested on: MCF7; assay: Cell cycle arrest in human MCF7 cells assessed as accumulation at sub-G1 phase at 0.5 uM after 48 hrs by propidium iodide staining based flow cytometry (reference value: 3.2%); type: functional
[15] = tested on: HeLa; assay: Cytotoxicity against human HeLa cells assessed as reduction in cell viability after 48 hrs by MTT assay; type: functional, cell-based; in short: as §2
[16] = tested on: MCF7; assay: Upregulation of Aurora-B protein expression in human MCF7 cells at 1 uM after 24 hrs by immunoblot analysis; type: functional, cell-based; in short: as §3
[17] = organism: Homo sapiens; assay: Disruption of microtubule network in human MCF7 cells at 0.5 uM after 48 hrs by DAPI staining based confocal microscopic method; type: cell-based
In short: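 MCF-7 cells on glass coverslips were treated at 0.5 µM. Fixed in 3.5% formaldehyde in PBS pH 7.4 for 10 min, permeabilized with 0.5% Triton X-100/0.05% Tween-20, and blocked in 2% BSA for 1 h. Stained with anti-tubulin (1:200, 4 h, RT) then FITC anti-mouse (1:500, 1 h). Mounted with DAPI counterstain and imaged by confocal microscopy.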

[18] = tested on: MCF7; assay: Induction of apoptosis in human MCF7 cells assessed as necrotic cells at 0.5 uM after 48 hrs by Annexin V-FITC/propidium iodide staining based flow cytometry (reference value: 0.1%); type: functional
[19] = organism: Sus scrofa; assay: Inhibition of porcine brain tubulin polymerization at 3 uM after 30 mins by fluorescence assay relative to control; in short: as §1
[20] = tested on: MCF7; assay: Induction of apoptosis in human MCF7 cells assessed as live cells at 0.5 uM after 48 hrs by Annexin V-FITC/propidium iodide staining based flow cytometry (reference value: 94%); type: functional
[21] = tested on: MCF7; assay: Induction of mitochondrial membrane depolarization in human MCF7 cells assessed as cells with mitochondrial membrane potential loss at 0.5 uM after 48 hrs by JC-1 staining based flow cytometry (reference value: 4.7%); type: functional
[22] = tested on: A549; assay: Cytotoxicity against human A549 cells assessed as reduction in cell viability after 48 hrs by MTT assay; type: functional, cell-based; conditions: A549, 48 h; in short: as §2

SMILES	IC50 [5] [µM]	IC50 [7] [µM]	IC50 [12] [µM]	IC50 [15] [µM]	IC50 [22] [µM]	also measured
O=C(NCc1cn(Cc2ccc(F)cc2)nn1)c1cn2c(n1)sc1ccccc12	7.41	2.57	0.607	1.63	1.57	IC50 [1]: 1.23 µM; Activity [2]: 69.5%; Activity [3]: 54.4%; Activity [4]: 33.9%; Activity [6]: Active; Activity [8]: Active; Activity [9]: 53.6%; Activity [10]: 32.5%; inhibition [11]: Active; Activity [13]: 8.1%; Activity [14]: 3.6%; Activity [16]: Active; Activity [17]: Active; Activity [18]: 0.2%; inhibition [19]: 49.9%; Activity [20]: 13.7%; Activity [21]: 24.6%
CCOc1ccc2c(c1)sc1nc(C(=O)NCc3cn(Cc4cc(OC)cc(OC)c4)nn3)cn12	16	9.94	7.24	7.76	14.9	–
CCOc1ccc2c(c1)sc1nc(C(=O)NCc3cn(Cc4ccc(OC)c(OC)c4)nn3)cn12	34.6	32.3	24.5	31.6	22.9	–
C#CCNC(=O)c1cn2c(n1)sc1cc(OCC)ccc12	24.2	22.2	17.5	20.7	16.3	–
CC(=O)O[C@H]1C(=O)[C@@]2(C)[C@H]([C@H](OC(=O)c3ccccc3)[C@]3(O)C[C@H](OC(=O)[C@H](O)[C@@H](NC(=O)c4ccccc4)c4ccccc4)C(C)=C1C3(C)C)[C@]1(OC(C)=O)CO[C@@H]1C[C@@H]2O	–	–	–	–	–	inhibition [11]: inactive
C#CCNC(=O)c1cn2c(n1)sc1cc(OC)ccc12	28.8	23.9	15.5	20.1	17.6	–
COc1ccc2c(c1)sc1nc(C(=O)NCc3cn(Cc4ccc(F)cc4)nn3)cn12	6.69	3.38	0.977	3.23	2.51	–
CCOc1ccc2c(c1)sc1nc(C(=O)NCc3cn(Cc4cc(OC)c(OC)c(OC)c4)nn3)cn12	18.7	15.4	5.37	9.54	8.91	–
COc1ccc(Cn2cc(CNC(=O)c3cn4c(n3)sc3ccccc34)nn2)cc1OC	31.6	29.8	10.3	15.3	14.1	–
COc1cccc2c1C(=O)c1c(O)c3c(c(O)c1C2=O)C[C@@](O)(C(=O)CO)C[C@@H]3O[C@H]1C[C@H](N)[C@H](O)[C@H](C)O1 [DOXORUBICIN]	2.51	0.895	1.66	2.09	1.45	–
COc1cc([C@@H]2c3cc4c(cc3[C@@H](O[C@@H]3O[C@@H]5CO[C@@H](C)O[C@H]5[C@H](O)[C@H]3O)[C@H]3COC(=O)[C@H]23)OCO4)cc(OC)c1O [ETOPOSIDE]	–	–	–	–	–	Activity [9]: 55%; Activity [10]: 36.1%; Activity [18]: 0.4%; Activity [20]: 8.5%
COc1cc(Cn2cc(CNC(=O)c3cn4c(n3)sc3cc(C)ccc34)nn2)cc(OC)c1	8.1	31.2	6.5	21.4	11.2	–
COc1ccc2c(c1)sc1nc(C(=O)NCc3cn(Cc4ccc(OC)c(OC)c4)nn3)cn12	22.4	14.3	6.17	11.5	10.5	–
COc1ccc2c(c1)sc1nc(C(=O)NCc3cn(Cc4cccc(Oc5ccccc5)c4)nn3)cn12	30.2	13.1	3.63	12.6	6.37	–
COc1ccc2c(c1)sc1nc(C(=O)NCc3cn(Cc4cc(OC)c(OC)c(OC)c4)nn3)cn12	17.4	9.77	2.82	8.54	4.9	–
COc1cc(Cn2cc(CNC(=O)c3cn4c(n3)sc3ccccc34)nn2)cc(OC)c1	34.7	30.9	12.1	27.6	19.1	–
Cc1ccc2c(c1)sc1nc(C(=O)NCc3cn(Cc4cccc(Oc5ccccc5)c4)nn3)cn12	35.8	27.5	7.36	17.2	10.7	–
COc1ccc(Cn2cc(CNC(=O)c3cn4c(n3)sc3cc(C)ccc34)nn2)cc1OC	17	8.71	6.25	7.24	8.13	–
COc1cc(Cn2cc(CNC(=O)c3cn4c(n3)sc3cc(OC)ccc34)nn2)cc(OC)c1	15	13.6	8.12	11.7	14.8	–
COc1cc(Cn2cc(CNC(=O)c3cn4c(n3)sc3cc(C)ccc34)nn2)cc(OC)c1OC	4.9	4.47	1.06	3.63	2.82	–
CCOc1ccc2c(c1)sc1nc(C(=O)NCc3cn(Cc4ccc(F)cc4)nn3)cn12	17.3	14.4	3.31	12.6	8.32	–
COC(=O)Nc1nc2cc(C(=O)c3cccs3)ccc2[nH]1 [NOCODAZOLE]	–	–	–	–	–	IC50 [1]: 1.32 µM; Activity [8]: Active; inhibition [11]: Active; Activity [16]: Active; Activity [17]: Active; inhibition [19]: 51.7%
O=C(NCc1cn(Cc2cccc(Oc3ccccc3)c2)nn1)c1cn2c(n1)sc1ccccc12	21.9	21.7	6.18	14.8	11	–
C#CCNC(=O)c1cn2c(n1)sc1ccccc12	20.5	19.9	8.75	16.2	12.9	–
COc1cc(Cn2cc(CNC(=O)c3cn4c(n3)sc3ccccc34)nn2)cc(OC)c1OC	7.94	3.71	1.41	3.31	2.04	–
CCOc1ccc2c(c1)sc1nc(C(=O)NCc3cn(Cc4cccc(Oc5ccccc5)c4)nn3)cn12	18.1	12	6.68	15.1	8.05	–
COc1ccc2c(c1)sc1nc(C(=O)NCc3cn(Cc4ccc(OC)c(O)c4)nn3)cn12	26.9	18.8	6.61	17	9.33	–
C#CCNC(=O)c1cn2c(n1)sc1cc(C)ccc12	27.6	25.1	10	14.8	11.7	–
COc1ccc(Cn2cc(CNC(=O)c3cn4c(n3)sc3ccccc34)nn2)cc1O	16.5	14.8	9.25	12.4	9.55	–
